Test results taken from ChEMBL document CHEMBL1629520, “Synthesis and optimization of antitubercular activities in a series of 4-(aryloxy)phenyl cyclopropyl methanols” (Eur J Med Chem, 2010).
≈ marks a conversion by molar mass, not a printed value.

Key:
[1] = system: Mycobacterium tuberculosis; assay: Antitubercular activity against Mycobacterium tuberculosis H37Rv after 30 days by agar microdilution method; type: functional
Summary of the method: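 Compound dissolved in DMSO; two-fold dilutions added to Middlebrook 7H10 with OADC in slanted tubes, preincubated 24 h at 37 °C. Tubes then streaked with 5 × 10⁵ bacilli of H37Rv harvested from L–J culture into 0.85% saline with 0.05% Tween-80. Incubated 30 days at 37 °C. MIC is the lowest concentration giving complete inhibition of colonies, judged against drug-free control tubes.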

Vero = assay: Cytotoxicity against african green monkey Vero cells after 24 hrs by MTS assay; type: cell-based; settings: Chlorocebus sabaeus
Summary of the method: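 Vero cells were seeded at 10,000/well in DMEM with antibiotics and 10% FBS and left to adhere overnight at 37 °C, 5% CO₂. […] MTS was then added for 2 h and A490 read, with DMSO wells taken as 100% survival.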

[2] = Selectivity index, ratio of IC50 for african green monkey Vero cells to MIC for Mycobacterium tuberculosis H37Rv; type: functional
Summary of the method: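 Vero cells seeded at 10,000/well in DMEM with antibiotics and 10% FBS, allowed to adhere overnight (37 °C, 5% CO₂). […] MTS added for 2 h, absorbance read at 490 nm, with DMSO wells taken as 100% survival. IC50 divided by H37Rv agar MIC.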

[3] = system: Mycobacterium tuberculosis; assay: Antitubercular activity against Mycobacterium tuberculosis H37Rv infected in mouse BMDM assessed as reduction in intracellular CFU at 5 times MIC after 4 weeks relative to control; type: functional; design: scale not given: the % may be the effect or the level left
Summary of the method: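 Murine bone-marrow macrophages cultured 5 days, then infected 3 h with 5 × 10⁶ H37Rv in antibiotic-free DMEM/10% FBS. Extracellular bacteria washed off, and compound added at 5× MIC. After 4 days at 37 °C, 5% CO₂, cells lysed with 0.1% saponin. Lysates serially diluted in saline and plated on 7H11; colonies counted after 4 weeks at 37 °C.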

[4] = Selectivity index, ratio of IC50 for mouse BMDM to MIC for Mycobacterium tuberculosis H37Rv; type: functional
Summary of the method: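 Bone-marrow cells flushed with DMEM containing 10% FBS, 15% L-929 conditioned supernatant and non-essential amino acids. Seeded at 10⁵/well and grown 5 days, medium changed every 3rd day. Compounds added in antibiotic-free FBS-DMEM for 48 h. MTS added for 2 h, A490 read, DMSO wells taken as 100%. IC50 divided by H37Rv MIC.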

[5] = Cytotoxicity against mouse BMDM after 48 hrs by MTS assay; type: cell-based
Summary of the method: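 Mouse bone-marrow cells were flushed into DMEM with 10% FBS, 15% L-929 conditioned supernatant and non-essential amino acids. They were plated at 10⁵/well and cultured 5 days at 37 °C, 5% CO₂, with medium changed every 3rd day. Graded compound concentrations were added in antibiotic-free FBS-DMEM for 48 h. MTS was added for 2 h and A490 read, with DMSO wells taken as 100% survival.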

[6] = system: Mycobacterium tuberculosis; assay: Antitubercular activity against Mycobacterium tuberculosis H37Rv infected in swiss mouse assessed as increase in mean survival time at 25 mg/kg, po qd for 28 days measured on day 40; type: functional
Summary of the method: (§1)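 Outbred female Swiss mice (18–20 g) infected i.v. via lateral vein with 10⁷ CFU H37Rv; groups of 10 formed next day. Test compound given as aqueous suspension at 100 mg/kg, INH at 25 mg/kg; placebo given to infected controls. All dosing oral, daily for 28 days. Mean survival time and % survivors scored at days 30 and 40; lung bacillary load per g determined on day 30.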

[7] = system: Mycobacterium tuberculosis; assay: Antitubercular activity against Mycobacterium tuberculosis H37Rv infected in swiss mouse assessed as increase mouse survival at 25 mg/kg, po qd for 28 days measured on day 40 relative to control; type: functional; summary of the method: as §1
[8] = system: Mycobacterium tuberculosis; assay: Antitubercular activity against Mycobacterium tuberculosis H37Rv infected in swiss mouse assessed as increase mouse survival at 25 mg/kg, po qd for 28 days measured on day 30 relative to control; type: functional; summary of the method: as §1
[9] = system: Mycobacterium tuberculosis; assay: Antitubercular activity against Mycobacterium tuberculosis H37Rv infected in swiss mouse assessed as increase in mean survival time at 25 mg/kg, po qd for 28 days measured on day 30 relative to control; type: functional; summary of the method: as §1
[10] = system: Mycobacterium tuberculosis; assay: Antitubercular activity against Mycobacterium tuberculosis H37Rv infected in swiss mouse assessed as increase in mean survival time at 100 mg/kg, po qd for 28 days measured on day 40; type: functional; summary of the method: as §1
[11] = system: Mycobacterium tuberculosis; assay: Antitubercular activity against Mycobacterium tuberculosis H37Rv infected in swiss mouse assessed as increase mouse survival at 100 mg/kg, po qd for 28 days measured on day 40 relative to control; type: functional; summary of the method: as §1
[12] = system: Mycobacterium tuberculosis; assay: Antitubercular activity against drug-susceptible Mycobacterium tuberculosis clinical isolate1 after 30 days by agar microdilution method; type: functional
[13] = system: Mycobacterium tuberculosis; assay: Antitubercular activity against drug-susceptible Mycobacterium tuberculosis clinical isolate2 after 30 days by agar microdilution method; type: functional
[14] = system: Mycobacterium tuberculosis; assay: Antitubercular activity against Mycobacterium tuberculosis H37Rv infected in swiss mouse assessed as decrease in bacilli load in lungs at 100 mg/kg, po qd for 28 days measured on day 30; type: functional; summary of the method: as §1
[15] = Chemical stability of the compound in HCl at […] assessed as compound remaining after 3 hrs by HPLC analysis; type: physicochemical; settings: HCl solution; read-out: Stability
Summary of the method: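 Compound held in 0.1N HCl (gastric pH) at ambient temperature for up to 3 h and analysed by HPLC on a CN column (250 mm × 4 mm, 5 µm) at 25 ± 3 °C with PDA detection. Intact parent was followed by its peak, and degradation products by their retention times.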

[16] = system: Mycobacterium tuberculosis; assay: Antitubercular activity against Mycobacterium tuberculosis H37Rv infected in swiss mouse assessed as increase mouse survival at 100 mg/kg, po qd for 28 days measured on day 30 relative to control; type: functional; summary of the method: as §1
[17] = system: Mycobacterium tuberculosis; assay: Antitubercular activity against Mycobacterium tuberculosis H37Rv infected in swiss mouse assessed as increase in mean survival time at 100 mg/kg, po qd for 28 days measured on day 30; type: functional; summary of the method: as §1

With `COc1cc(COc2ccc(C(=O)C3CC3)cc2)cc(OC)c1OC` the MIC [1] was > 12.5 µg/mL.
With `COc1cc(COc2ccc(C(=O)C3CC3)cc2)ccc1OCCN1CCCCC1` the MIC [1] was > 12.5 µg/mL.
In the case of `O=C(c1ccc(OCc2ccc(OCc3ccccc3)cc2)cc1)C1CC1`, the IC50 (Vero) is reported as > 50 µg/mL, the “Selectivity Index” value [2] is reported as >10 and the Activity [3] is reported as 0%. The MIC [1] was 1.56 µg/mL (≈ 4.35 µM), the Selectivity Index [4] was > 10 and the IC50 [5] was > 50 µg/mL.
Compound `O=C(c1ccc(OCc2cccc(OCCN3CCCCC3)c2)cc1)C1CC1` has an MIC [1] of 12.5 µg/mL (≈ 32.9 µM).
Compound `CC(C)N(CCOc1ccc(COc2ccc(C(=O)C3CC3)cc2)cc1)C(C)C` has an MIC [1] of 12.5 µg/mL (≈ 31.6 µM).
`COc1cc(COc2ccc(C(O)C3CC3)cc2)ccc1OCCN1CCOCC1` (stereo not drawn) showed an MIC [1] of 12.5 µg/mL (≈ 30.2 µM).
For `CCCCN(CCCC)CCOc1ccc(C(=O)C2CC2)cc1`, the MIC [1] was > 12.5 µg/mL.
Compound `OC(c1ccc(OCc2cccc(Br)c2)cc1)C1CC1` (stereo not drawn) has an MIC [1] of 12.5 µg/mL (≈ 37.5 µM).
Compound `COc1cc(COc2ccc(C(O)C3CC3)cc2)cc(OC)c1OC` (stereo not drawn) has an MIC [1] of 12.5 µg/mL (≈ 36.3 µM).
In the case of `O=[N+]([O-])c1cccc(COc2ccc(C(O)C3CC3)cc2)c1` (stereo not drawn), the MIC [1] is reported as 6.25 µg/mL (≈ 20.9 µM).
With `CC(C)N(CCOc1ccc(COc2ccc(C(O)C3CC3)cc2)cc1)C(C)C` (stereo not drawn) the MIC [1] was 12.5 µg/mL (≈ 31.4 µM).
In the case of `NNC(=O)c1ccncc1` [ISONIAZID], the MST [6] is reported as 40, the survival at 25 mg/kg [7] is reported as 100% and the survival at 25 mg/kg [8] is reported as 100%. It also gave an MST [9] of 30.
For `OC(c1ccc(OCc2ccc(OCCN3CCCCC3)cc2)cc1)C1CC1` (stereo not drawn), the MST [10] was 31.62, the IC50 (Vero) was > 50 µg/mL and the survival at 100 mg/kg [11] was 25%. The “Selectivity Index” value [2] was >10, the MIC [12] was > 12.5 µg/mL and the MIC [13] was > 12.5 µg/mL. For the same compound, the Activity [3] was 98%, the MIC [1] was 3.12 µg/mL (≈ 8.18 µM) and the Activity [14] was 9 ×10⁷ /g. The Selectivity Index [4] was > 10, the remaining at 3 h [15] was < 70% and the IC50 [5] was > 50 µg/mL. For the same compound, the survival at 100 mg/kg [16] was 50% and the MST [17] was 27.5.
For `OC(c1ccc(OCc2cccc(OCCN3CCCCC3)c2)cc1)C1CC1` (stereo not drawn), the MIC [1] was 6.25 µg/mL (≈ 16.4 µM).
With `OC(c1ccc(OCc2ccc(Br)cc2)cc1)C1CC1` (stereo not drawn) the Activity [3] was 88%, the MIC [1] was 6.25 µg/mL (≈ 18.8 µM) and the MST [17] was 23.37.
`O=C(c1ccc(OCc2cccc(Br)c2)cc1)C1CC1` gave an MIC [1] of 12.5 µg/mL (≈ 37.7 µM).
`O=C(c1ccc(OCc2cccc([N+](=O)[O-])c2)cc1)C1CC1` gave an MIC [1] of 6.25 µg/mL (≈ 21 µM).
With `CN(C)CCOc1ccc(COc2ccc(C(O)C3CC3)cc2)cc1` (stereo not drawn) the IC50 (Vero) was > 50 µg/mL, the “Selectivity Index” value [2] was >10 and the Activity [3] was 80%. The MIC [1] was 3.12 µg/mL (≈ 9.14 µM), the Selectivity Index [4] was > 10 and the IC50 [5] was > 50 µg/mL. For the same compound, the MST [17] was 12.85.
In the case of `O=C(c1ccc(OCc2ccc(Br)cc2)cc1)C1CC1`, the MIC [1] is reported as 6.25 µg/mL (≈ 18.9 µM).
Compound `CCCCN(CCCC)CCOc1ccc(C(O)C2CC2)cc1` (stereo not drawn) has an MIC [1] of 12.5 µg/mL (≈ 39.1 µM).
For `OC(c1ccc(OCc2ccc(OCCN3CCOCC3)cc2)cc1)C1CC1` (stereo not drawn), the IC50 (Vero) was > 50 µg/mL, the “Selectivity Index” value [2] was >10 and the Activity [3] was 89%. For the same compound, the MIC [1] was 3.12 µg/mL (≈ 8.14 µM), the Selectivity Index [4] was > 10 and the IC50 [5] was > 50 µg/mL.
With `COc1cc(COc2ccc(C(O)C3CC3)cc2)ccc1OCCN1CCCCC1` (stereo not drawn) the MIC [1] was 6.25 µg/mL (≈ 15.2 µM).
With `CN(C)CCOc1ccc(COc2ccc(C(=O)C3CC3)cc2)cc1` the MIC [1] was > 12.5 µg/mL.
With `COc1cc(COc2ccc(C(=O)C3CC3)cc2)ccc1OCCN1CCOCC1` the MIC [1] was 6.25 µg/mL (≈ 15.2 µM).
In the case of `OC(c1ccc(OCc2ccc(OCc3ccccc3)cc2)cc1)C1CC1` (stereo not drawn), the IC50 (Vero) is reported as > 50 µg/mL, the “Selectivity Index” value [2] is reported as >10 and the Activity [3] is reported as 54%. For the same compound, the MIC [1] was 3.12 µg/mL (≈ 8.66 µM), the Selectivity Index [4] was > 10 and the IC50 [5] was > 50 µg/mL.
`O=C(c1ccc(OCc2ccc(OCCN3CCOCC3)cc2)cc1)C1CC1` showed an MIC [1] of 6.25 µg/mL (≈ 16.4 µM).
In the case of `COc1cc(COc2ccc(C(=O)C3CC3)cc2)ccc1OCCN(C(C)C)C(C)C`, the MIC [1] is reported as > 12.5 µg/mL.
In the case of `COc1cc(COc2ccc(C(O)C3CC3)cc2)ccc1OCCN(C(C)C)C(C)C` (stereo not drawn), the MIC [1] is reported as > 12.5 µg/mL.
With `O=C(c1ccc(OCc2ccc(OCCN3CCCCC3)cc2)cc1)C1CC1` the MIC [1] was 12.5 µg/mL (≈ 32.9 µM).
